Reference: ChEMBL document CHEMBL4411273, “Polycyclic maleimide-based derivatives as first dual modulators of neuronal calcium channels and GSK-3β for Alzheimer's disease treatment” (Eur J Med Chem, 2019)

How the values were obtained:
[1] = system: Right cardiac atrium; test: Negative inotropic activity in guinea pig spontaneously beating spontaneously beating right atrium assessed as decrease in developed tension; type: ADME, tissue-based; conditions: Cavia porcellus
Method in brief: (§1)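 Isolated spontaneously beating guinea-pig right atrium. Cumulative compound addition from 0.1 to 100 µM. Percent decrease in atrial rate, and in developed tension (n = 7–8), versus control. EC50 from log concentration–response curves by Probit analysis; not calculated when maximum effect was <50%.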

[2] = system: Voltage-gated calcium channel; test: Inhibition of K+-induced voltage gated calcium channel opening in human SH-SY5Y cells assessed as decrease in Ca2+ level at 10 uM after 10 mins by Fluo-4 dye-based fluorescence assay relative to control; type: cell-based
Method in brief: (§2)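 Confluent SH-SY5Y cells (36–72 h after seeding) loaded with Fluo-4, washed with Krebs-HEPES, then incubated 10 min with compound or DMSO. Depolarized by injecting KCl to 70 mM and fluorescence followed for 2 min. Fmax taken after 5% Triton X lysis, Fmin after MnCl2. Ca2+ rise expressed against K+-induced rise without compound; blind testing, at least three independent experiments in triplicate, mean ± SEM. IC50 obtained by sigmoidal regression.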

[3] = system: Right cardiac atrium; test: Negative inotropic activity in guinea pig spontaneously beating right atrium assessed as decrease in developed tension at 5 x 10^-5 M; type: ADME, tissue-based, Cavia porcellus; design: scale not given: the % may be the effect or the level left; conditions: 50 µM; method in brief: as §1
[4] = system: Left cardiac atrium; test: Negative inotropic activity in guinea pig left atrium assessed as decrease in developed tension at 5 x 10^-5 M relative to control; type: ADME, tissue-based, Cavia porcellus; design: scale not given: the % may be the effect or the level left; conditions: 50 µM
Method in brief: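 Isolated guinea-pig left atrium driven at 1 Hz. Cumulative compound concentrations from 0.1 to 100 µM. Percent decrease in developed tension versus control, n = 5–6. EC50 from log concentration–response curves by Probit analysis, n = 6–7; not calculated when maximum effect was <50%.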

[5] = system: Aorta; test: Inhibition of calcium-induced contraction in K+-depolarized guinea pig aortic strips at 5 x 10^-5 M relative to control; type: tissue-based; conditions: Cavia porcellus
Method in brief: (§3)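 Isolated guinea-pig aortic strips and ileum longitudinal smooth muscle, depolarized with 80 mM K+. Calcium-induced contraction measured with cumulative compound addition. Percent inhibition relative to control. IC50 from log concentration–response curves by Probit analysis, n = 6–7; not calculated when maximum effect was <50%.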

[6] = system: Left cardiac atrium; test: Negative inotropic activity in guinea pig left atrium assessed as decrease in developed tension; type: ADME, tissue-based; conditions: Cavia porcellus
[7] = system: Ileum; test: Inhibition of calcium-induced contraction in K+-depolarized guinea pig ileum; type: tissue-based; conditions: Cavia porcellus
[8] = system: Ileum; test: Inhibition of calcium-induced contraction in K+-depolarized guinea pig ileum at 10^-5 M relative to control; type: tissue-based; conditions: Cavia porcellus; method in brief: as §3
[9] = system: Right cardiac atrium; test: Negative chronotropic activity in guinea pig spontaneously beating right atrium assessed as decrease in atrial rate at 5 x 10^-5 M; type: ADME, tissue-based, Cavia porcellus; design: scale not given: the % may be the effect or the level left; conditions: 50 µM; method in brief: as §1
[10] = system: Right cardiac atrium; test: Negative chronotropic activity in guinea pig spontaneously beating right atrium assessed as decrease in atrial rate at 10^-6 M; type: ADME, tissue-based, Cavia porcellus; design: scale not given: the % may be the effect or the level left; conditions: 1 µM; method in brief: as §1
[11] = molecular target: Glycogen synthase kinase-3 beta (Homo sapiens) (UniProt P49841); test: Inhibition of GSK3beta (unknown origin) assessed as residual activity at 50 uM pre-incubated for 30 mins followed by ULight-GS (Ser641/pSer657) peptide substrate addition and measured after 1 hr by TR-FRET assay relative to control
Method in brief: (§4)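 TR-FRET (LANCE Ultra) kinase assay at 22 °C in 50 mM HEPES pH 7.5, 1 mM EGTA, 10 mM MgCl2, 2 mM DTT, 0.01% Tween-20, 3% DMSO. GSK-3β (0.5 nM final) preincubated 30 min with compound; ATP 10 µM and ULight-GS peptide 50 nM (final) added for 1 h. Stopped with 24 mM EDTA plus 2 nM Eu-anti-phospho-GS antibody, 1 h. Read at ex 320 nm, em 615/665 nm. Residual activity relative to DMSO; three separate experiments, mean ± SD.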

[12] = system: Ileum; test: Inhibition of calcium-induced contraction in K+-depolarized guinea pig ileum at 10^-6 M relative to control; type: tissue-based; conditions: Cavia porcellus; method in brief: as §3
[13] = Cytotoxicity against human SH-SY5Y cells assessed as cell viability at 30 uM after 48 hrs by MTT assay relative to control; type: cell-based; conditions: read-out: Activity
Method in brief: (§5)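 SH-SY5Y cells seeded at 70 000 cells/well, exposed before confluence to compounds in MEM/F12 with 10% FBS for 24 h, then fresh medium with 1% FBS plus compounds for a further 24 h. MTT 1.2 mM for 2 h in dark; formazan dissolved in DMSO, absorbance at 540 nm. Viability expressed as percent of vehicle (DMSO)-treated cells; three independent experiments, mean ± SEM.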

[14] = Cytotoxicity against human SH-SY5Y cells assessed as cell viability at 10 uM after 48 hrs by MTT assay relative to control; type: cell-based; conditions: read-out: Activity; method in brief: as §5
[15] = molecular target: Voltage-gated calcium channel; test: Inhibition of K+-induced voltage gated calcium channel opening in human SH-SY5Y cells assessed as decrease in Ca2+ level after 10 mins by Fluo-4 dye-based fluorescence assay; type: cell-based; method in brief: as §2
[16] = system: Left cardiac atrium (Cavia porcellus); test: Negative inotropic activity in guinea pig left atrium driven at 1 Hz assessed as decrease in developed tension at 10^-5 M; design: scale not given: the % may be the effect or the level left; conditions: 10 µM
[17] = system: Ileum; test: Inhibition of calcium-induced contraction in K+-depolarized guinea pig ileum at 5 x 10^-5 M relative to control; type: tissue-based; conditions: Cavia porcellus; method in brief: as §3
[18] = system: Right cardiac atrium; test: Negative chronotropic activity in guinea pig spontaneously beating right atrium assessed as decrease in atrial rate at 10^-5 M; type: ADME, tissue-based, Cavia porcellus; design: scale not given: the % may be the effect or the level left; conditions: 10 µM; method in brief: as §1
[19] = system: Left cardiac atrium; test: Negative inotropic activity in guinea pig left atrium assessed as decrease in developed tension at 10^-5 M relative to control; design: scale not given: the % may be the effect or the level left; conditions: 10 µM
[20] = system: Ileum; test: Inhibition of calcium-induced contraction in K+-depolarized guinea pig ileum at […] relative to control; conditions: Cavia porcellus, read-out: INH
[21] = system: Right cardiac atrium; test: Negative chronotropic activity in guinea pig spontaneously beating right atrium assessed as decrease in atrial rate at 10^-7 M; type: ADME, tissue-based, Cavia porcellus; design: scale not given: the % may be the effect or the level left; conditions: 0.1 µM
[22] = system: Aorta; test: Inhibition of calcium-induced contraction in K+-depolarized guinea pig aortic strips at 10^-6 M relative to control; conditions: Cavia porcellus, read-out: INH
[23] = molecular target: Glycogen synthase kinase-3 beta (Homo sapiens) (UniProt P49841); test: Inhibition of GSK3beta (unknown origin) assessed as residual activity at 3.12 uM pre-incubated for 30 mins followed by ULight-GS (Ser641/pSer657) peptide substrate addition and measured after 1 hr by TR-FRET assay relative to control; method in brief: as §4

Chain of Glycogen synthase kinase-3 beta (Homo sapiens) (P49841 whole entry, looked up): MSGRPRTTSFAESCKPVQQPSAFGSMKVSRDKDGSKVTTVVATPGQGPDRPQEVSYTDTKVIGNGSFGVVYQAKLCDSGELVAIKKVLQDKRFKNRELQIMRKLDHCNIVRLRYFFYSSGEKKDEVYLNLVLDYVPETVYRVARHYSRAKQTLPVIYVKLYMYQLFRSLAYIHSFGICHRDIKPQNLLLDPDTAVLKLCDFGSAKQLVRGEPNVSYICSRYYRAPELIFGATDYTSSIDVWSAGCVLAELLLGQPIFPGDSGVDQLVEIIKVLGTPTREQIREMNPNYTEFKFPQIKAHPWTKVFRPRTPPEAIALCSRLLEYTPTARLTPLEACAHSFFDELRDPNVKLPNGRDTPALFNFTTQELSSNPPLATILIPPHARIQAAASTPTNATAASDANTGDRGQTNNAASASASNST

SMILES	EC50 [1] [nM]	inhibition (INH) [2] [%]	Activity [3] [%]	Activity [4] [%]	inhibition at 50 µM [5] [%]	EC50 [6] [nM]	EC50 [7] [nM]	viability at 48 h, 30 µM [13] [%]	viability at 48 h, 10 µM [14] [%]	IC50 [15] [nM]	Activity [16] [%]	inhibition at 50 µM [17] [%]	Activity [18] [%]	Activity [19] [%]	further results
CC(=O)Nc1ccc2c(c1)C1c3ccccc3C2C2C(=O)NC(=O)C12 (stereo unspecified)	2180	8	93	79	10	3650	2510								inhibition at 10 µM [8]: 67%; Activity [9]: 37%
Nc1ccc2c(c1)C1c3ccccc3C2C2C(=O)NC(=O)C12 (stereo unspecified)	2200	6	79	74		1490	1270								Activity [10]: 15%; inhibition at 10 µM [8]: 90%
O=C1NC(=O)C2C1C1(Cl)c3ccccc3C2(Cl)c2ccccc21 (stereo unspecified)	470	38	97	97	7	220	490	92	95	15000					Activity [11]: 48%; inhibition at 1 µM [12]: 68%
CC(=O)c1ccc2c(c1)C1c3ccccc3C2C2C(=O)NC(=O)C12 (stereo unspecified)		20		11	18		770				4	85	33		
CC(=O)Nc1cccc2c1C1c3ccccc3C2C2C(=O)NC(=O)C12 (stereo unspecified)		0	34		6	320						12		65	Activity [9]: 8%
COC(=O)C1=C(C)NC(C)=C(C(=O)OC)C1c1ccccc1[N+](=O)[O-] [NIFEDIPINE]							1.5								inhibition at 0.005 µM [20]: 70%; Activity [21]: 85%; inhibition at 1 µM [22]: 82%; Activity ([19]; Left cardiac atrium): 97%
Nc1cccc2c1C1c3ccccc3C2C2C(=O)NC(=O)C12 (stereo unspecified)	1870	11	92	82	8	1910	14700					97	42		
COCCOC(=O)C1=C(C)NC(C)=C(C(=O)OC(C)C)C1c1cccc([N+](=O)[O-])c1 (stereo unspecified) [NIMODIPINE]		25								14000					
O=C1NC(=O)C2C3c4ccccc4C(c4cccc(Cl)c43)C12 (stereo unspecified)	1080	37			9	870	1180	93	92	11000	94		37	93	inhibition at 10 µM [8]: 90%
O=C1NC(=O)C2C1C1c3ccccc3C2(/C=N/Cc2ccccc2)c2ccccc21 (stereo unspecified)	2870	4	85	75		850	12100					85			Activity [11]: 51%; Activity [9]: 26%
O=C1NC(=O)C2C3c4ccccc4C(c4ccc(Cl)cc43)C12 (stereo unspecified)	2480	39			21	430	3330	97	91	15000	87		47	80	inhibition at 1 µM [12]: 90%
CCCCCCCNC(=O)C12c3ccccc3C(c3ccccc31)C1C(=O)NC(=O)C12 (stereo unspecified)	510	56			6	1910	3670	87	85	9000	85	94	45	76	Activity [11]: 10%; Activity [23]: 55%
